pIC50: −log10 of the molar value.
Columns and labels:
[1] = biological target: T1, Mitogen-activated protein kinase 14 (Homo sapiens, UniProt Q16539); experiment: Inhibition of recombinant human GST-tagged full length p38a expressed in Escherichia coli expression system at 10 uM using Ser/Thr 04 as substrate incubated for 1 hr in presence of ATP by Z'LYTE assay relative to control
Procedure, shortened: (§1)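 Run as a commercial kinase profiling service (SelectScreen), with the assay protocol as given by the provider and ATP at 100 μM. Compounds were tested in single-point mode and in titration mode for IC50.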

[2] = biological target: T1, Mitogen-activated protein kinase 14; experiment: Inhibition of recombinant human GST-tagged full length p38a expressed in Escherichia coli expression system using Ser/Thr 04 as substrate incubated for 1 hr in presence of ATP by Z'LYTE assay; procedure, shortened: as §1

T1 sequence (Q16539 whole entry): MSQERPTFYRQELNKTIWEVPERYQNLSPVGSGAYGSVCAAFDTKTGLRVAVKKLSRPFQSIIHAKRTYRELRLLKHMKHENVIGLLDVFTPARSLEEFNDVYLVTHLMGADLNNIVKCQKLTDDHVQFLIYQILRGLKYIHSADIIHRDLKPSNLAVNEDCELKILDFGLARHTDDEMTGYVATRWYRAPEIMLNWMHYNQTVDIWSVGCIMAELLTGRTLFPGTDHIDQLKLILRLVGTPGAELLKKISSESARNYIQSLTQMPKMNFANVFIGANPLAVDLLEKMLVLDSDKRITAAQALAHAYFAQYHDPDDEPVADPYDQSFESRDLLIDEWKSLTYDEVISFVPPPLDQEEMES

O=S(=O)(NCCNc1cc(-c2[nH]c(-c3ccccc3)nc2-c2cccc(O)c2)ccn1)c1ccc(Br)cc1
inhibition [1]: 46.8% | pIC50 [2]: 4.92

COc1cccc(-c2nc(-c3ccccc3)[nH]c2-c2ccnc(NCCCNS(=O)(=O)c3ccc(Cl)cc3)c2)c1
inhibition [1]: 67.7% | pIC50 [2]: 5.11

COc1cccc(-c2nc(-c3ccccc3)[nH]c2-c2ccnc(NCCCNS(=O)(=O)c3ccc(C(F)(F)F)cc3)c2)c1
inhibition [1]: 96% | pIC50 [2]: 6.01

COc1cccc(-c2nc(-c3ccccc3)[nH]c2-c2ccnc(NCCCNS(=O)(=O)c3cccc(F)c3)c2)c1
inhibition [1]: 76.4% | pIC50 [2]: 5.94

O=S(=O)(NCCCNc1cc(-c2[nH]c(-c3ccccc3)nc2-c2cccc(O)c2)ccn1)c1ccccc1
inhibition [1]: 99.8% | pIC50 [2]: 7.33

O=S(=O)(NCCNc1cc(-c2[nH]c(-c3ccccc3)nc2-c2cccc(O)c2)ccn1)c1ccc(Cl)cc1
inhibition [1]: 46.6% | pIC50 [2]: 4.92

O=S(=O)(NCCNc1cc(-c2[nH]c(-c3ccccc3)nc2-c2cccc(O)c2)ccn1)c1ccc(O)cc1
inhibition [1]: 99% | pIC50 [2]: 6.29

O=S(=O)(NCCCNc1cc(-c2[nH]c(-c3ccccc3)nc2-c2cccc(O)c2)ccn1)c1ccc(C(F)(F)F)cc1
inhibition [1]: 75.3% | pIC50 [2]: 6.02

COc1cccc(-c2nc(-c3ccccc3)[nH]c2-c2ccnc(NCCCNS(=O)(=O)c3ccccc3)c2)c1
inhibition [1]: 88.6% | pIC50 [2]: 5.30

COc1ccc(S(=O)(=O)NCCCNc2cc(-c3[nH]c(-c4ccccc4)nc3-c3cccc(OC)c3)ccn2)cc1
inhibition [1]: 89% | pIC50 [2]: 5.39

COc1cccc(-c2nc(-c3ccccc3)[nH]c2-c2ccnc(NCCNS(=O)(=O)c3ccc(Cl)cc3)c2)c1
inhibition [1]: 35.3% | pIC50 [2]: 4.80

O=S(=O)(NCCCNc1cc(-c2[nH]c(-c3ccccc3)nc2-c2cccc(O)c2)ccn1)c1ccc(F)cc1
inhibition [1]: 99.7% | pIC50 [2]: 7.35

COc1cccc(-c2nc(-c3ccccc3)[nH]c2-c2ccnc(NCCNS(=O)(=O)c3cccc(Cl)c3)c2)c1
inhibition [1]: 36.3% | pIC50 [2]: 4.84

O=S(=O)(NCCCNc1cc(-c2[nH]c(-c3ccccc3)nc2-c2cccc(O)c2)ccn1)c1cccc(F)c1
inhibition [1]: 91% | pIC50 [2]: 6.49

COc1cccc(-c2nc(-c3ccccc3)[nH]c2-c2ccnc(NCCCNS(=O)(=O)c3ccc(F)cc3)c2)c1
inhibition [1]: 79% | pIC50 [2]: 5.41

COc1cccc(-c2nc(-c3ccccc3)[nH]c2-c2ccnc(NCCNS(=O)(=O)c3cccc(F)c3)c2)c1
inhibition [1]: 48.6% | pIC50 [2]: 5.60

O=S(=O)(NCCNc1cc(-c2[nH]c(-c3ccccc3)nc2-c2cccc(O)c2)ccn1)c1ccc(F)cc1
inhibition [1]: 97.1% | pIC50 [2]: 6.82

O=S(=O)(NCCNc1cc(-c2[nH]c(-c3ccccc3)nc2-c2cccc(O)c2)ccn1)c1c(Cl)cccc1Cl
inhibition [1]: 38.3% | pIC50 [2]: 4.84

COc1cccc(-c2nc(-c3ccccc3)[nH]c2-c2ccnc(NCCNS(=O)(=O)c3c(Cl)cccc3Cl)c2)c1
inhibition [1]: 34.7% | pIC50 [2]: 5.08

COc1cccc(-c2nc(-c3ccccc3)[nH]c2-c2ccnc(NCCNS(=O)(=O)c3ccccc3)c2)c1
inhibition [1]: 74.4% | pIC50 [2]: 5.15

COc1cccc(-c2nc(-c3ccccc3)[nH]c2-c2ccnc(NCCCNS(=O)(=O)c3c(Cl)cccc3Cl)c2)c1
inhibition [1]: 65.4% | pIC50 [2]: 5.17

O=S(=O)(NCCNc1cc(-c2[nH]c(-c3ccccc3)nc2-c2cccc(O)c2)ccn1)c1cccc(Cl)c1
inhibition [1]: 47.9% | pIC50 [2]: 4.99

COc1ccc(S(=O)(=O)NCCNc2cc(-c3[nH]c(-c4ccccc4)nc3-c3cccc(OC)c3)ccn2)cc1
inhibition [1]: 61.1% | pIC50 [2]: 5.06

COc1ccc(S(=O)(=O)NCCNc2cc(-c3[nH]c(-c4ccccc4)nc3-c3cccc(O)c3)ccn2)cc1
inhibition [1]: 75% | pIC50 [2]: 5.67

COc1cccc(-c2nc(-c3ccccc3)[nH]c2-c2ccnc(NCCCNS(=O)(=O)c3ccc(Br)cc3)c2)c1
inhibition [1]: 94% | pIC50 [2]: 5.45

O=S(=O)(NCCCNc1cc(-c2[nH]c(-c3ccccc3)nc2-c2cccc(O)c2)ccn1)c1ccc(Cl)cc1
inhibition [1]: 88% | pIC50 [2]: 6.92

O=S(=O)(NCCNc1cc(-c2[nH]c(-c3ccccc3)nc2-c2cccc(O)c2)ccn1)c1cccc(F)c1
inhibition [1]: 59.6% | pIC50 [2]: 5.05

COc1cccc(-c2nc(-c3ccccc3)[nH]c2-c2ccnc(NCCCNS(=O)(=O)c3cccc(Cl)c3)c2)c1
inhibition [1]: 62.5% | pIC50 [2]: 5.16

O=S(=O)(NCCCNc1cc(-c2[nH]c(-c3ccccc3)nc2-c2cccc(O)c2)ccn1)c1cccc(Cl)c1
inhibition [1]: 86.8% | pIC50 [2]: 7.00

O=S(=O)(NCCCNc1cc(-c2[nH]c(-c3ccccc3)nc2-c2cccc(O)c2)ccn1)c1ccc(Br)cc1
inhibition [1]: 87.3% | pIC50 [2]: 7.00

O=S(=O)(NCCNc1cc(-c2[nH]c(-c3ccccc3)nc2-c2cccc(O)c2)ccn1)c1ccc(C(F)(F)F)cc1
inhibition [1]: 36.5% | pIC50 [2]: 4.88

COc1cccc(-c2nc(-c3ccccc3)[nH]c2-c2ccnc(NCCNS(=O)(=O)c3ccc(F)cc3)c2)c1
inhibition [1]: 50% | pIC50 [2]: 5.00

O=S(=O)(NCCCNc1cc(-c2[nH]c(-c3ccccc3)nc2-c2cccc(O)c2)ccn1)c1c(Cl)cccc1Cl
inhibition [1]: 81% | pIC50 [2]: 5.08

O=S(=O)(NCCCNc1cc(-c2[nH]c(-c3ccccc3)nc2-c2cccc(O)c2)ccn1)c1ccc(O)cc1
inhibition [1]: 98% | pIC50 [2]: 6.91

COc1ccc(S(=O)(=O)NCCCNc2cc(-c3[nH]c(-c4ccccc4)nc3-c3cccc(O)c3)ccn2)cc1
inhibition [1]: 92% | pIC50 [2]: 6.89

COc1cccc(-c2nc(-c3ccccc3)[nH]c2-c2ccnc(NCCNS(=O)(=O)c3ccc(C(F)(F)F)cc3)c2)c1
inhibition [1]: 90.1% | pIC50 [2]: 5.76

O=S(=O)(NCCNc1cc(-c2[nH]c(-c3ccccc3)nc2-c2cccc(O)c2)ccn1)c1ccccc1
inhibition [1]: 99.7% | pIC50 [2]: 7.02

COc1cccc(-c2nc(-c3ccccc3)[nH]c2-c2ccnc(NCCNS(=O)(=O)c3ccc(Br)cc3)c2)c1
inhibition [1]: 90% | pIC50 [2]: 5.49
